Measurements from ChEMBL document CHEMBL3808365, “Potent and Selective CK2 Kinase Inhibitors with Effects on Wnt Pathway Signaling in Vivo” (ACS Med Chem Lett, 2016).
In brackets after ≈: the same amount, converted by molar mass. Activity calls are given as the source filed them. No cut-off for these calls is given here.

Key:
[1] = Intrinsic clearance in rat hepatocyte assessed per 10^6 cells; assay type: ADME, cell-based; conditions: hepatocytes, read-out: CLH
[2] = Inhibition of CK2 in mouse L-Wnt3a cells assessed as suppression of Wnt3a-mediated L S/L Super TOPFlash reporter gene transcription after 24 hrs; conditions: L Wnt-3A
[3] = Aqueous solubility of the compound in phosphate buffer at pH 7.4 incubated for 24 hrs by LC/MS/MS method; assay type: physicochemical
[4] = Intrinsic clearance in human liver microsomes; assay type: ADME; conditions: read-out: CLH
[5] = Fraction unbound in human plasma at 10 uM by equilibrium dialysis method; assay type: ADME, cell-free
[6] = molecular target: Casein kinase II subunit alpha (Homo sapiens, UniProt P68400); experiment: Inhibition of full length N-terminal 6xHis-tagged recombinant human CK2alpha expressed in fall armyworm Sf21 cells using BODIPY-FL-RRRDDDSDDD-CONH2 as substrate after 90 mins by mobility shift assay
Casein kinase II = Casein kinase II (Homo sapiens, UniProt P19784+P67870+P68400); experiment: Inhibition of CK2 in human DLD1 HA-myr-AKT1 cells assessed as suppression of AKTser129 phosphorylation after 3 to 24 hrs by Western blot analysis
Mus musculus [7] = experiment: In vivo inhibition of active beta-catenin phosphorylation at Ser37 or Thr41 in human SW620 cells xenografted in iv dosed Ncr nu/nu mouse after 48 hrs by Western blot analysis; assay type: functional, organism-based; conditions: SW-620
Method in brief: (§1)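 SW620 (APC mutant) xenograft mice dosed IV at 10 or 30 mg/kg; pAKT S129 and active β-catenin measured by Western blot of tumor lysates, one lane per vehicle- or compound-treated animal.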

Mus musculus [8] = experiment: In vivo inhibition of AKT phosphorylation at S129 in human DLD1 cells xenografted in Ncr nu/nu mouse at 10 mg/kg, iv measured up to 24 hrs; assay type: functional, organism-based; conditions: DLD-1
Method in brief: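 DLD-1 TOPflash xenograft mice given a single 10 mg/kg IV dose; tumor AKT Ser129 phosphorylation assessed out to 24 h.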

[9] = molecular target: Homeodomain-interacting protein kinase 4 (Homo sapiens) (UniProt Q8NE63); experiment: Inhibition of Hipk4 (unknown origin) at 0.1 uM by quantitative PCR
Method in brief: (§2)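 Single-concentration screen at 0.1 μM, run as part of a selectivity panel of 402 kinases.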

[10] = molecular target: Death-associated protein kinase 2 (Homo sapiens) (UniProt Q9UIK4); experiment: Inhibition of Dapk2 (unknown origin) at 0.1 uM by quantitative PCR; method in brief: as §2
Mus musculus [11] = experiment: In vivo inhibition of AKT phosphorylation in human SW620 cells xenografted in iv dosed Ncr nu/nu mouse after 48 hrs by Western blot analysis; assay type: functional, organism-based; conditions: SW-620; method in brief: as §1
[12] = molecular target: Dual specificity tyrosine-phosphorylation-regulated kinase 1A (Homo sapiens) (UniProt Q13627); experiment: Inhibition of Dyrk1a (unknown origin) at 0.1 uM by quantitative PCR; method in brief: as §2
[13] = molecular target: Dual specificity tyrosine-phosphorylation-regulated kinase 1B (Homo sapiens) (UniProt Q9Y463); experiment: Inhibition of Dyrk1b (unknown origin) 0.1 uM by quantitative PCR; method in brief: as §2
[14] = Antitumor activity against human SW620 cells harboring APC mutation xenografted in Ncr nu/nu mouse at 30 mg/kg, ip administered as bolus dose for once in every week for 3 weeks; assay type: functional; conditions: SW-620, ip, 504 h, read-out: TGI
Method in brief: (§3)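 Mouse xenografts (HCT-116 β-catenin mutant; SW620 APC mutant) dosed at 30 mg/kg weekly for 3 cycles; efficacy expressed as % tumor growth inhibition.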

[15] = molecular target: Voltage-gated inwardly rectifying potassium channel KCNH2 (Homo sapiens, UniProt Q12809); experiment: Inhibition of human ERG expressed in CHO cells by patch clamp assay; assay type: cell-based
[16] = Antiproliferative activity against human […] cells after 72 hrs by alamar blue assay; assay type: functional; conditions: HCT-116, 72 h
SW-620 = experiment: Antitumor activity against human SW620 cells harboring APC mutation xenografted in ip dosed Ncr nu/nu mouse administered as bolus dose for once in every week for 3 weeks; assay type: functional, organism-based
[17] = molecular target: Homeodomain-interacting protein kinase 2 (Homo sapiens) (UniProt Q9H2X6); conditions: 0.1 uM
Plasma = experiment: Drug uptake in Ncr nu/nu mouse plasma xenografted with human DLD1 cells at 10 mg/kg, iv measured up to 24 hrs; assay type: ADME, organism-based, DLD-1; conditions: in vivo
Method in brief: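 Single 10 mg/kg IV dose in DLD-1 TOPflash xenograft mice; plasma drug concentration followed to 24 h.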

[18] = molecular target: Bone morphogenetic protein receptor type-1B (Homo sapiens) (UniProt O00238); experiment: Inhibition of BMPR1b (unknown origin) at 0.1 uM by quantitative PCR
[19] = Antiproliferative activity against human DLD1 cells after 72 hrs by alamar blue assay; assay type: functional; conditions: DLD-1, 72 h
[20] = Antitumor activity against human HCT116 cells harboring beta-catenin mutation xenografted in Ncr nu/nu mouse at 30 mg/kg, ip administered as bolus dose for once in every week for 3 weeks; assay type: functional; conditions: HCT-116, ip, 504 h, read-out: TGI; method in brief: as §3
Mus musculus [21] = experiment: Toxicity in Ncr nu/nu mouse xenografted with human SW620 cells harboring APC mutation assessed as reduction in body weight at 30 mg/kg, ip measured on day 25; assay type: organism-based, SW-620; set-up: scale not given: the % may be the effect or the level left; conditions: in vivo
Method in brief: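 SW620 (APC mutant) xenograft mice dosed weekly for 3 cycles; body weight change in treated animals recorded on day 25 as mean % change.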

[22] = molecular target: Death-associated protein kinase 3 (Homo sapiens) (UniProt O43293); experiment: Inhibition of Dapk3 (unknown origin) at 0.1 uM by quantitative PCR; method in brief: as §2
Mus musculus [23] = experiment: In vivo inhibition of Wnt-associated Tcf4-luciferase gene transcription in human DLD1 cells xenografted in Ncr nu/nu mouse at 10 mg/kg, iv measured at 8 hrs; assay type: functional; conditions: DLD-1, iv
[24] = molecular target: Dual specificity tyrosine-phosphorylation-regulated kinase 3 (Homo sapiens) (UniProt O43781); experiment: Inhibition of Dyrk3 (unknown origin) at 0.1 uM by quantitative PCR; method in brief: as §2
[25] = molecular target: Dual specificity tyrosine-phosphorylation-regulated kinase 4 (Homo sapiens) (UniProt Q9NR20); experiment: Inhibition of Dyrk4 (unknown origin) at 0.1 uM by quantitative PCR; method in brief: as §2
L-Wnt3a = experiment: Inhibition of CK2 in mouse L-Wnt3a cells assessed as depletion of active form of beta-catenin after 1 hr by Western blot method; assay type: cell-based
[26] = Antiproliferative activity against human SW620 cells after 72 hrs by alamar blue assay; assay type: functional; conditions: SW-620, 72 h
[27] = molecular target: Homeodomain-interacting protein kinase 1 (Homo sapiens) (UniProt Q86Z02); experiment: Inhibition of Hipk1 (unknown origin) at 0.1 uM by quantitative PCR; method in brief: as §2
Mus musculus [28] = experiment: Toxicity in ip dosed Ncr nu/nu mouse xenografted with human HCT-116 cells harboring beta-catenin mutation assessed as reversible body weight loss measured on day 25; assay type: organism-based; conditions: in vivo
[29] = molecular target: Homeodomain-interacting protein kinase 3 (Homo sapiens) (UniProt Q9H422); experiment: Inhibition of Hipk3 (unknown origin) at 0.1 uM by quantitative PCR; method in brief: as §2
HCT-116 = experiment: Antitumor activity against human HCT116 cells harboring beta-catenin mutation xenografted in ip dosed Ncr nu/nu mouse administered as bolus dose for once in every week for 3 weeks; assay type: functional, organism-based
Mus musculus [30] = experiment: Toxicity in ip dosed Ncr nu/nu mouse xenografted with human SW620 cells harboring APC mutation assessed as reversible body weight loss measured on day 25; assay type: organism-based, SW-620; conditions: in vivo

Casein kinase II, sequence (P67870 whole entry): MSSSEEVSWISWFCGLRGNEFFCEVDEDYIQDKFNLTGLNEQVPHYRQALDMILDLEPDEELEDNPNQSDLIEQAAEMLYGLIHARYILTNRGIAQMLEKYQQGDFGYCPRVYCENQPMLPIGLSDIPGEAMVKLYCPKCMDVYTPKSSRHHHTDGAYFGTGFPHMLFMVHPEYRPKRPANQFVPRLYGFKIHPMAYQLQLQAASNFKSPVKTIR
Casein kinase II, sequence (P68400 whole entry): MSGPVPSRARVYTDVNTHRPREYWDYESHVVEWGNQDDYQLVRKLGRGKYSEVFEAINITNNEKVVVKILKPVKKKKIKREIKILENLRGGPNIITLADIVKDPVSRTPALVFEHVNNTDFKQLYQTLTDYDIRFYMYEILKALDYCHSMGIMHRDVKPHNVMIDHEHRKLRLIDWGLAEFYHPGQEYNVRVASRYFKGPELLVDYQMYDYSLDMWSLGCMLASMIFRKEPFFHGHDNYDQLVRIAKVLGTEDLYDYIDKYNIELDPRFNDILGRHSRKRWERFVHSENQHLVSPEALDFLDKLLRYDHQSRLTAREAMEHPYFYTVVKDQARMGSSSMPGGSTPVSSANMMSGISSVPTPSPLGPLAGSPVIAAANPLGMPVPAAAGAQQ
Casein kinase II, sequence (P19784 whole entry): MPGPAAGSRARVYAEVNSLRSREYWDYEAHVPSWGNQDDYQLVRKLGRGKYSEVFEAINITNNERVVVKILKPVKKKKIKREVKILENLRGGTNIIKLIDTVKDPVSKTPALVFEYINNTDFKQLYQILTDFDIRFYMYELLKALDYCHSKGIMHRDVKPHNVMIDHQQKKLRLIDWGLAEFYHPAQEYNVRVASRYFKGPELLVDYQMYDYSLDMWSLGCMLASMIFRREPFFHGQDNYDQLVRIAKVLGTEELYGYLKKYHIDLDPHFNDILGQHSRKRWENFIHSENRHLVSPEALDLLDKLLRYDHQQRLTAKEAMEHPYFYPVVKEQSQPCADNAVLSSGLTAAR
Casein kinase II subunit alpha, sequence (P68400 whole entry): as the sequence (P68400 whole entry) above
Homeodomain-interacting protein kinase 3 (Homo sapiens), sequence (Q9H422 whole entry, looked up): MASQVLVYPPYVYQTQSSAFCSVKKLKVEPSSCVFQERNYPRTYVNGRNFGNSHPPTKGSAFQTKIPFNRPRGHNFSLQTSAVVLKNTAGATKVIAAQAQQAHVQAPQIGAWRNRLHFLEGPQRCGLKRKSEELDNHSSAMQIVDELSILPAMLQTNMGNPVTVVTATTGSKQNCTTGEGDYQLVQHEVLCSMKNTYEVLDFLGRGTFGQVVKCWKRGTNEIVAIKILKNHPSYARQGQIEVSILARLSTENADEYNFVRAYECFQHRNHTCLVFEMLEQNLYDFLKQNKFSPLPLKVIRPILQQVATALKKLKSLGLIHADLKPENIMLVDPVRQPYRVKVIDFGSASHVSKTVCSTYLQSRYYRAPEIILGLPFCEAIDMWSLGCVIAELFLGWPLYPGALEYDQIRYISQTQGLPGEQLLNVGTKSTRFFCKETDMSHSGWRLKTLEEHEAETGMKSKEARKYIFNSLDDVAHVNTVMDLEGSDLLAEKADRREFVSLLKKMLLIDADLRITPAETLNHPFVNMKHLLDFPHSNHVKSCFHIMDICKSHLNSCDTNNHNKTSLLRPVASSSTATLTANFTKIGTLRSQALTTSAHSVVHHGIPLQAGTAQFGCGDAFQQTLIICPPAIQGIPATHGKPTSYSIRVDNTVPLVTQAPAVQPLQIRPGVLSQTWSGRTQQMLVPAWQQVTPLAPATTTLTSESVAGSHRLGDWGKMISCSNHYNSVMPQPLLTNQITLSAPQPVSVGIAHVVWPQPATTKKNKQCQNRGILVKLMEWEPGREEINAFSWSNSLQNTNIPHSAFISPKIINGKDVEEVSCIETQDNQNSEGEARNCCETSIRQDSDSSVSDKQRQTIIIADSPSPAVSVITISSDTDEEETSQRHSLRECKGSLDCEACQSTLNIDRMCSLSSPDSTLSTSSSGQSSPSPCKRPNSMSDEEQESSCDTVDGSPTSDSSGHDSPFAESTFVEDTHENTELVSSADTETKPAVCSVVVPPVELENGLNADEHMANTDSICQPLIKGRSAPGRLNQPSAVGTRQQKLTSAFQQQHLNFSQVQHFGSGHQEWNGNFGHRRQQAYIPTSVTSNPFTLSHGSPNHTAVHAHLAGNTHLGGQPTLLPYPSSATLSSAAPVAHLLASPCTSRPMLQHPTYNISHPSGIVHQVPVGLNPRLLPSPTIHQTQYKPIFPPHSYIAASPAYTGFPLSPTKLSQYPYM
Death-associated protein kinase 2 (Homo sapiens), sequence (Q9UIK4 whole entry, looked up): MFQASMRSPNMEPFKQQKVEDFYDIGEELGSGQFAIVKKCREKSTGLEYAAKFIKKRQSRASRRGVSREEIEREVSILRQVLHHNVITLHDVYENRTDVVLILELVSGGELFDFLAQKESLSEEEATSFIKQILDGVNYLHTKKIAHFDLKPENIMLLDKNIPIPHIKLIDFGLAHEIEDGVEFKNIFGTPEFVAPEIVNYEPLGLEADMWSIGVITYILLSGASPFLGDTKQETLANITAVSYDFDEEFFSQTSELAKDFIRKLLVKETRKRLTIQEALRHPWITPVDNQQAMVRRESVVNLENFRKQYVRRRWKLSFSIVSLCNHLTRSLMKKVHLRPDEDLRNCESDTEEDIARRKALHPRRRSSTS
Dual specificity tyrosine-phosphorylation-regulated kinase 4 (Homo sapiens), sequence (Q9NR20 whole entry): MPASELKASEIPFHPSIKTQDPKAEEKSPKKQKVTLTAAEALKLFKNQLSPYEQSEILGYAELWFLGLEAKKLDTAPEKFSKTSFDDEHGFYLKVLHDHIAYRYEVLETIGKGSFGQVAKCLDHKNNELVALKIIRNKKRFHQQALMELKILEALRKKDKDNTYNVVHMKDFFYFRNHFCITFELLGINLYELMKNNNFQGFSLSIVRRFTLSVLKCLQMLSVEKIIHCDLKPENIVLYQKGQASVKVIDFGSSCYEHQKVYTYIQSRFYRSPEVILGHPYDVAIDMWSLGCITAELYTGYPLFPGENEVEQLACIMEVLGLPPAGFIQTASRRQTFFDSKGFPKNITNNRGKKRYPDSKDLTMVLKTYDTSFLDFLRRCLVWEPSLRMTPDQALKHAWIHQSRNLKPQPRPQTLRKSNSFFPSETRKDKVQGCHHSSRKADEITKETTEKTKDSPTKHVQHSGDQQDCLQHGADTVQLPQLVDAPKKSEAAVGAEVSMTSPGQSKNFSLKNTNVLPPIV
Bone morphogenetic protein receptor type-1B (Homo sapiens), sequence (O00238 whole entry): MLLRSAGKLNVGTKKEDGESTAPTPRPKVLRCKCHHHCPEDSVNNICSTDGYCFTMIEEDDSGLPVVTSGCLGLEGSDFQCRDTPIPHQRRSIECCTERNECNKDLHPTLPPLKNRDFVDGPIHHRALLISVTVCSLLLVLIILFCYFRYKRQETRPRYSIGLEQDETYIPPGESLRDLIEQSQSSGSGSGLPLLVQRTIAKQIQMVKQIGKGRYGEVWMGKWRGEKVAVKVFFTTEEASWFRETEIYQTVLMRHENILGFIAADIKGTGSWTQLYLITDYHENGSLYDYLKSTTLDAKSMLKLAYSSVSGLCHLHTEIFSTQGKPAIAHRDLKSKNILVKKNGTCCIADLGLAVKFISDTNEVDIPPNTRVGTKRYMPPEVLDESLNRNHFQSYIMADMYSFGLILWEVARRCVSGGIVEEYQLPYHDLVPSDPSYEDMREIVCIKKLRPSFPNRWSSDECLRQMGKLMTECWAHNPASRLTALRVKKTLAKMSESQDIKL
Death-associated protein kinase 3 (Homo sapiens), sequence (O43293 whole entry, looked up): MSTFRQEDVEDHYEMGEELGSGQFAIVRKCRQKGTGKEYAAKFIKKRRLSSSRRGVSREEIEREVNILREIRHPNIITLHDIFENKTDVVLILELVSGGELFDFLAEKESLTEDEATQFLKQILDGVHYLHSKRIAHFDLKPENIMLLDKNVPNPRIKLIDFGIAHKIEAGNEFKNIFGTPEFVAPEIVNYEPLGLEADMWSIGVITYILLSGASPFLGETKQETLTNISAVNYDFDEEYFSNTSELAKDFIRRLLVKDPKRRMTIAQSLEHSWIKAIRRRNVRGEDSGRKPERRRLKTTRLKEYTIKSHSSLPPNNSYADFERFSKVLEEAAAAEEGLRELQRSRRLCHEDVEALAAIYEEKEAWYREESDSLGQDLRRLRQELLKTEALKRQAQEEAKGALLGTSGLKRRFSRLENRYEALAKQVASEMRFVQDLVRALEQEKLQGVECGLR
Dual specificity tyrosine-phosphorylation-regulated kinase 3 (Homo sapiens), sequence (O43781 whole entry): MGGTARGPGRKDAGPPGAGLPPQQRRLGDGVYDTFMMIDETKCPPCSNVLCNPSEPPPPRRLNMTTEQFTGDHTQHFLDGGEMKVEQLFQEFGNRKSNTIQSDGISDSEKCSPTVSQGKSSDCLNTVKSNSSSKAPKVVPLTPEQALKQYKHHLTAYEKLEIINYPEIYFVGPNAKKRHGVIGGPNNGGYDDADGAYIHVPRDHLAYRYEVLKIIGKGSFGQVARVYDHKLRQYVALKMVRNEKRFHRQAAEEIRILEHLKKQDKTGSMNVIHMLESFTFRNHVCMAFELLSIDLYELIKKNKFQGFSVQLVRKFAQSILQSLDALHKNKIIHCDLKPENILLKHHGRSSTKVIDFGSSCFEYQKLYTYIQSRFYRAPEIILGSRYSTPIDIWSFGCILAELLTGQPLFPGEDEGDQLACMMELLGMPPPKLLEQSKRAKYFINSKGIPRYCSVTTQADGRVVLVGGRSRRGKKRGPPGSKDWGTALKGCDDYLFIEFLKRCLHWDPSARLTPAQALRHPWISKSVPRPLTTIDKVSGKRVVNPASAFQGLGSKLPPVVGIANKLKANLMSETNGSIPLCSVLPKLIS

SMILES: CC(=O)Nc1cc(Nc2cc(NC3CC3)n3ncc(C#N)c3n2)ccc1N1CC[C@H](N)C1
- hepatocyte CLint [1]: < 1 µL/min/1e6 cells
- IC50 [2]: 690 nM
- solubility at 24 h [3]: 590 µM (≈ 255 µg/mL)
- microsomal CLint [4]: < 3 µL/min/mg
- fraction unbound at 10 µM [5]: 0.31
- IC50 [6]: < 3 nM
- IC50 (Casein kinase II): 70 nM

SMILES: CC(=O)Nc1cc(Nc2cc(NC3CC3)n3ncc(C#N)c3n2)ccc1N(C)CCN
- inhibition (Mus musculus [7]): Dose-dependent effect
- inhibition (Mus musculus [8]): Active
- inhibition [9]: > 50%
- hepatocyte CLint [1]: 8 µL/min/1e6 cells
- inhibition [10]: > 50%
- inhibition (Mus musculus [11]): Dose-dependent effect
- inhibition [12]: > 50%
- inhibition [13]: > 50%
- inhibition in vivo at 30 mg/kg [14]: 74%
- IC50 [2]: 43 nM
- IC50 [15]: > 100000 nM
- solubility at 24 h [3]: > 1000 µM
- GI50 [16]: 10 nM
- TGI (SW-620): Dose-dependent effect
- inhibition [17]: > 50%
- Drug uptake (Plasma): Not Active
- microsomal CLint [4]: 7 µL/min/mg
- inhibition [18]: 74%
- GI50 [19]: 50 nM
- inhibition in vivo at 30 mg/kg [20]: 94%
- Activity (Mus musculus [21]): 6.8%
- inhibition [22]: > 50%
- fraction unbound at 10 µM [5]: 0.39
- inhibition in vivo at 10 mg/kg (Mus musculus [23]): 40%
- inhibition [24]: > 50%
- inhibition [25]: > 50%
- inhibition (L-Wnt3a): Dose-dependent effect
- GI50 [26]: 5 nM
- inhibition [27]: > 50%
- Activity (Mus musculus [28]): Dose-dependent effect
- inhibition [29]: > 50%
- TGI (HCT-116): Dose-dependent effect
- Activity (Mus musculus [30]): Dose-dependent effect

SMILES: CC(=O)Nc1cc(Nc2cc(NC3CC3)n3ncc(C#N)c3n2)ccc1N1CCC[C@@H](N(C)C)C1
- hepatocyte CLint [1]: < 1 µL/min/1e6 cells
- IC50 [2]: 510 nM
- solubility at 24 h [3]: > 900 µM
- microsomal CLint [4]: 19 µL/min/mg
- fraction unbound at 10 µM [5]: 0.11

SMILES: CC(=O)Nc1cccc(Nc2cc(NC3CC3)n3ncc(C#N)c3n2)c1
- hepatocyte CLint [1]: 26 µL/min/1e6 cells
- IC50 [2]: 600 nM
- solubility at 24 h [3]: 15 µM (≈ 5.21 µg/mL)
- GI50 [16]: 700 nM
- microsomal CLint [4]: 20 µL/min/mg
- fraction unbound at 10 µM [5]: 0.05
- GI50 [26]: 700 nM

SMILES: CC(=O)Nc1cc(Nc2cc(NC3CC3)n3ncc(C#N)c3n2)ccc1N1CCN(C)CC1
- hepatocyte CLint [1]: 7 µL/min/1e6 cells
- IC50 [2]: 1100 nM
- solubility at 24 h [3]: 570 µM (≈ 254 µg/mL)
- microsomal CLint [4]: < 4 µL/min/mg
- fraction unbound at 10 µM [5]: 0.18

SMILES: CC(=O)Nc1cc(Nc2cc(NC3CC3)n3ncc(C#N)c3n2)ccc1N(C)C[C@H](C)N
- hepatocyte CLint [1]: < 1 µL/min/1e6 cells
- IC50 [2]: 670 nM
- solubility at 24 h [3]: 895 µM (≈ 388 µg/mL)
- microsomal CLint [4]: < 3 µL/min/mg
- fraction unbound at 10 µM [5]: 0.36
- IC50 [6]: < 3 nM
- IC50 (Casein kinase II): 4 nM

SMILES: CC(=O)Nc1cc(Nc2cc(NC3CC3)n3ncc(C#N)c3n2)ccc1N(C)CCO
- hepatocyte CLint [1]: 17 µL/min/1e6 cells
- solubility at 24 h [3]: 2 µM (≈ 0.841 µg/mL)
- microsomal CLint [4]: 21 µL/min/mg
- fraction unbound at 10 µM [5]: 0.07
- IC50 [6]: < 3 nM

SMILES: CC(=O)Nc1cc(Nc2cc(NC3CC3)n3ncc(C#N)c3n2)ccc1N1CCC[C@H](N)C1
- hepatocyte CLint [1]: < 1 µL/min/1e6 cells
- IC50 [2]: 180 nM
- solubility at 24 h [3]: 704 µM (≈ 314 µg/mL)
- microsomal CLint [4]: < 3 µL/min/mg
- fraction unbound at 10 µM [5]: 0.22

SMILES: CC(=O)Nc1cc(Nc2cc(NC3CC3)n3ncc(C#N)c3n2)ccc1N1CC[C@@H](N)C1
- hepatocyte CLint [1]: 2.5 µL/min/1e6 cells
- IC50 [2]: 960 nM
- solubility at 24 h [3]: 812 µM (≈ 350 µg/mL)
- microsomal CLint [4]: < 3 µL/min/mg
- fraction unbound at 10 µM [5]: 0.32
- IC50 [6]: < 3 nM
- IC50 (Casein kinase II): 70 nM
